From PubChem BioAssay
Sampled rows, rich in hits. Any-hit rate of the full collection: about 3.6%.
SR-BI DiI-HDL act = SR-BI HDL lipid transfer activation. CHO ldlA[mSR-BI] cells, DiI-HDL uptake fluorescence, 3 h; 100 = double the neutral-control signal. activation, % at 12.5 µM. 0.096% of 320,000 active;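 active = mean replicate activation of at least 60% and every replicate at or above 60%; inconclusive = mean or all-replicate condition met, but not both; inactive = mean below 60% and not all replicates reaching 60%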
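Assay system: CHO ldlA[mSR-BI] cells, LDL receptor-null, SR-BI overexpressing; medium: Ham's F12 with 0.5% BSA, HEPES 25 mM, pH 7.4; also added: DiI-HDL 10 µg/mL; timing: 3 h uptake period with compound, 37 °C; signal: DiI fluorescence, bottom read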
SR-BI DiI inh = blocks mouse SR-BI lipid uptake from DiI-HDL. Q61009. ldlA[mSR-BI] CHO cells, DiI-HDL uptake fluorescence, 3 h. inhibition, % at 12.5 µM. 0.96% of 320,000 active;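 active = mean replicate inhibition of at least 70% and a set share of replicates each scoring 70 or more; inconclusive = meets just one of the two criteria; inactive = fails both criteria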
Target sequence (Q61009 whole entry, looked up): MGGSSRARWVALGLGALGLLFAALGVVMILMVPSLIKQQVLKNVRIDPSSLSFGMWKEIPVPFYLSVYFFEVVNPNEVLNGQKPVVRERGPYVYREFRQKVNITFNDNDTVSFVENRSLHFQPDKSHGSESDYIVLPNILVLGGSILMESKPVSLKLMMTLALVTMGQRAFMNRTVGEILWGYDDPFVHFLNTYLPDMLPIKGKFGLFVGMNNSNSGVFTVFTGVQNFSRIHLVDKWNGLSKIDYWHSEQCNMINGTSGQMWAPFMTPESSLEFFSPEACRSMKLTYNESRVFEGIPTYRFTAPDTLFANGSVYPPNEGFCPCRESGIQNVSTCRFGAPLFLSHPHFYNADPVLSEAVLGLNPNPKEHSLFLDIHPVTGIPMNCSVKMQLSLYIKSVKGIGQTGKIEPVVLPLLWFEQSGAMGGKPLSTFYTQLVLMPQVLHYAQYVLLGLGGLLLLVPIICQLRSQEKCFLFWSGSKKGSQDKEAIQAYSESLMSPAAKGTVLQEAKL
Wnt bcat act = Wnt/beta-catenin pathway activation | 1.2% of 300,000 active | AID 743398 | activation, % at 9.35 µM | Wnt/beta-catenin reporter cell assay, activator, plate reader; in the data active = activation above about 30%, passing the limit was not always enough; inconclusive = no clear call, values can overlap the other calls
MITF TRPM1 HTS = increases MITF-driven TRPM1 promoter luciferase signal. SK-MEL-5 TRPM1-promoter luciferase, 24 h; % of positive control, neutral wells = 0. activation, % at 12.5 µM. 0.75% of 300,000 active. AID 588334;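 active = mean activation of at least 80% with every replicate also reaching 80%; inconclusive = mean reaches 80% but some replicate falls short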
HSF1 activator = increases HSF-1 driven luciferase reporter signal; NIH3T3-HGL HSF-1 luciferase reporter, MG132, 8 h; 100% = twice DMSO control signal; activation, % at 9 µM; 1.7% of 300,000 active;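 active = mean replicate activation of at least 50% with a set share of replicates each reaching 50%; inconclusive = only one of those two conditions met; inactive = mean below 50% and too few replicates reaching it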
DiI quencher = quenches DiI-HDL fluorescence, an SR-BI assay artifact | cell-free DiI-HDL fluorescence quenching, 30 min | AID 540326 | AC50, µM (doses to about 35 µM) | 20% of 470 active | shares compounds with SR-BI DiI inh;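 active = quenching, a falling signal, with AC50 below a set limit tied to the top valid dose, actives reach about 32 µM in these data; inconclusive = no clear call, values can overlap the other calls; inactive = rising signal, and the rest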
Numbers stand for hits; - = inactive; ? = inconclusive; . = not tested or not shown.

SMILES	SR-BI DiI-HDL act	SR-BI DiI inh	Wnt bcat act	MITF TRPM1 HTS	HSF1 activator	DiI quencher
C[C@@H]1NS(=O)(=O)c2ccc(F)cc2O[C@@H]1c1ccccc1	.	.	-	.	.	.
Cc1oc2c(c(=O)c1C)C(=O)CC(c1ccccc1)C2 (configuration not stated)	-	-	.	-	-	.
Cc1ccc(CNC(=O)c2ccc(N3CCC4(CC3)CC(c3cccc(Br)c3)=NO4)c([N+](=O)[O-])c2)cc1	-	81	-	-	-	-
CC(C)(C)NC(=O)C(c1c[nH]c2ccccc12)N(C(=O)Cn1nnc(-c2ccc(Cl)cc2)n1)c1ccccc1F (configuration not stated)	-	-	.	-	-	.
COc1ccc(N2CC(C(=O)N3CCN(S(=O)(=O)c4ccc(F)c(F)c4)CC3)CC2=O)c(OC)c1 (configuration not stated)	-	-	-	-	.	-
CN(C(=O)c1cc(-n2cnnc2)ccc1Cl)c1ccccc1	-	-	-	-	-	-
COC(=O)C1=C(C)N(Cc2cccc(C(F)(F)F)c2)C(=NCc2ccc3c(c2)OCO3)NC1c1ccc(Cl)cc1 (configuration not stated)	.	.	-	.	.	.
Cc1ccc(Sc2nc(-c3ccccc3)nnc2C(F)(F)F)cc1	-	?	.	.	151	-
Cc1ccccc1-c1cc(C(=O)NCc2cccc(Br)c2)nn1CC1CC(c2cccc([N+](=O)[O-])c2)=NO1 (configuration not stated)	-	-	-	-	.	-
O=C1[C@@H]2Cc3c([nH]c4ccccc34)C(c3cccc([N+](=O)[O-])c3)N2C(=O)CN1CCCO (some centres not stated)	-	82	-	-	-	-
CCOC(=O)N/N=C/c1ccc(OCCSc2ccc(Cl)cc2)c(OC)c1	-	-	-	-	-	.
O=C(NC1CCCC1)C(c1c[nH]c2ccccc12)N(C(=O)Cn1nnc(-c2ccc(Cl)cc2)n1)c1ccccc1 (configuration not stated)	-	-	.	-	-	-
COc1ccc(NC(=O)c2cccc3c2C(=O)c2ccc(-c4ccc(F)cc4OCc4ccccc4)cc2S3(=O)=O)cc1	-	-	-	-	.	.
O=C(Nc1ncc(Cc2cccc(C(F)(F)F)c2)s1)c1ccc(-c2cccc([N+](=O)[O-])c2)o1	-	-	-	-	-	-
O=C(Nc1ccc(Oc2ccccc2)cc1)c1csc([C@H]2C[C@H](O)[C@@H](CO)O2)n1	.	.	-	.	.	.
CN(C)c1ccc(/C=C2\Oc3ccc(C#Cc4cccc(N)c4)cc3C2=O)cc1	-	?	.	-	.	-
O=C(Nc1cccc(NC(=O)c2ccccc2Cl)c1)c1ccc(F)cc1	-	79.1	-	.	-	-
CC1N=C(SCC(=O)c2ccc(F)cc2)N2C(C)N=C(SCC(=O)c3ccc(F)cc3)N12 (configuration not stated)	.	.	-	.	.	.
COc1ccc(-c2ccc(-c3noc(C(C)C)n3)c(OC)n2)cc1	-	-	.	-	-	.
COc1cccc(C(=O)/C=C/Nc2cccc(O)c2)c1	-	-	-	-	-	.
O=C(CCCC(=O)N(CC(=O)NC1CCCC1)C1CCCC1)Nc1ccccn1	-	?	.	-	-	-
Cc1cc(C(=O)COC(=O)c2ccc(O)cc2)c(C)n1Cc1ccco1	-	-	?	?	-	.
CN1C(=O)NC(=O)C1c1ccccc1 (configuration not stated)	-	-	-	-	.	.
O=C(Nc1cccc(-c2cn3c(n2)SCC3)c1)c1ccc2ccccc2n1	-	76	41	-	-	-
COc1ccc(OCCSc2nnc(-c3cccnc3)n2N)cc1	-	106	-	-	-	-
SMILES	SR-BI DiI-HDL act	SR-BI DiI inh	Wnt bcat act	MITF TRPM1 HTS	HSF1 activator	DiI quencher
COC(=O)C1=C(C)N(C)C(=NCc2ccc3c(c2)OCO3)NC1c1cccc(C(F)(F)F)c1 (configuration not stated)	.	.	-	.	.	.
O=C(COC(=O)Cc1n[nH]c(=O)c2ccccc12)Nc1c(Br)cc([N+](=O)[O-])cc1Br	-	-	-	-	.	.
Cc1ccc(-c2csc(N3CCN(c4ccc5nc(-c6ccncc6)n(CCN6CCCCC6)c5c4)CC3)n2)cc1	-	70	.	-	-	-
COc1ccc(C)cc1N(CC(=O)NC1CCCC1)C(=O)Cn1nnc(-c2ccc(C)o2)n1	-	76	-	-	-	-
CCC[C@@H]1C=C(C(=O)OCC)[C@H](c2ccccc2)N1S(=O)(=O)c1ccc(C)cc1	.	.	-	.	.	.
O=C(O)/C=C/c1cccc(NS(=O)(=O)c2ccccc2)c1	-	-	.	-	-	.
O=C(N[C@@H]1C/C=C\C[C@H](CC(=O)N(CCO)Cc2ccccc2)C(=O)NC[C@@H](c2ccccc2)OC1=O)OCC1c2ccccc2-c2ccccc21	-	85.4	-	-	.	-
Cc1ccc2nc(-c3ccccc3)cc(C(=O)N3CCN(c4ccccc4O)CC3)c2c1	-	-	-	-	-	-
COc1ccc(C(=O)Nc2nnc(SCC(=O)NC3CCCC3)s2)c(OC)c1	-	-	-	-	-	.
CCN(C(=O)CCc1cn(CC)c2ccccc12)c1ccc(Oc2cccnc2)cc1	.	.	-	.	.	.
COc1ccc(C2C(C#N)=C(N)N(c3ccccc3C#N)C3=C2C(=O)CCC3)cc1CN1CCCC1 (configuration not stated)	-	-	-	-	-	-
CC(C)Oc1ccc(F)cc1-c1cc(C(=O)N2CCc3ccccc3C2)[nH]n1	.	.	-	.	.	.
Cc1ccc(C(C(=O)NC(C)(C)C)N(Cc2cccs2)C(=O)c2ccc3c(c2)OCCO3)cc1 (configuration not stated)	-	-	-	-	-	-
COc1ccc(OC[C@@H](O)CNC(=O)c2cccc3c2C(=O)c2ccc(-c4ccc(F)cc4OCc4ccccc4)cc2S3(=O)=O)cc1	-	80.2	.	-	.	-
O=C(N/N=C/c1ccccc1C(=O)O)c1cccc(S(=O)(=O)N2CCOCC2)c1	-	-	-	-	.	.
Cc1nc2ccccn2c(=O)c1NC(=O)c1ccc2c(c1)OCO2	.	.	-	.	.	.
C[C@@H]1CN([C@H](C)CO)C(=O)c2cc(Br)cnc2O[C@H]1CN(C)C	.	.	-	.	.	.
COc1cccc2c1cc1c(=O)n(CC(=O)N3CCN(c4cccc(C)c4C)CC3)nc(C)n12	-	-	-	-	.	-
c1ccc(COCCc2cn(Cc3ccccc3)c3ccccc23)cc1	.	.	-	.	.	.
OC1OC2COC(c3ccccc3)OC2C(O)C1O (configuration not stated)	.	.	-	.	.	.
C=CCNc1cccc2c1S(=O)(=O)N[C@@H](CC(C)C)CO2	.	.	-	.	.	.
COC(=O)C1=C(C)N(Cc2ccccc2C(F)(F)F)C(=NCc2ccccc2C(F)(F)F)NC1c1ccc(C(F)(F)F)cc1 (configuration not stated)	.	.	-	.	.	.
Nc1c(-c2cccs2)cnn1-c1nc(-c2ccc(F)cc2)cs1	-	74.1	.	-	-	-
Oc1ccccc1C=NCCCCCCN=Cc1ccccc1O	-	-	-	-	-	.
